Results gathered from unrelated publications.
Target: Adenosine receptor A2a (ADORA2A, Homo sapiens, UniProt P29274)

Structure (SMILES)	test	conditions	Ki [nM]
c1coc(-c2nc3cc(CN4CCCCC4)ccc3o2)c1	ligand displacement, radioligand	cell membranes	19000
CNC(=O)[C@@]12C[C@@H]1[C@@H](n1cnc3c(NCc4cccc(C#CCCCc5cn(-c6ccc(F)c(N)c6)nn5)c4)nc(Cl)nc31)[C@H](O)[C@@H]2O	ligand displacement, radioligand	cell membranes	2730
C=CN1CCCn2c1nc1c2c(=O)n(C)c(=O)n1C	ligand displacement, radioligand	cell membranes	> 10000
Nc1nc(-c2ccccc2Cl)nn1C(=O)CCc1ccccc1	ligand displacement, radioligand	cell membranes	630
CCCCCCN1CCCn2c1nc1c2c(=O)n(C)c(=O)n1C	ligand displacement, radioligand	cell membranes	2070
CCNC(=O)C1OC(n2cnc3c(N)nc(NN=CC4CCC=CO4)nc32)C(O)C1O (centres unmarked)	ligand displacement, radioligand	–	23.3
Oc1cccc(Nc2nc(-c3ccc(F)cc3F)cs2)c1	cell-free assay	–	5100
CNC(=O)[C@@]12C[C@@H]1[C@@H](n1cnc3c(NCc4cccc(C#CCCCCCc5cn(-c6ccc(F)c(N)c6)nn5)c4)nc(Cl)nc31)[C@H](O)[C@@H]2O	ligand displacement, radioligand	cell membranes	550
Cc1cccc(-c2nc(N)n(C(=O)CCc3ccccc3)n2)c1	ligand displacement, radioligand	cell membranes	250
CSC[C@@]12C[C@@H]1[C@@H](n1cnc3c(N)nc(I)nc31)[C@H](O)[C@@H]2O	ligand displacement, radioligand	–	3120
c1coc(-c2nc3cc(CCN4CCCCC4)ccc3o2)c1	ligand displacement, radioligand	cell membranes	7000
